SMILES strings stand for the structures. Among all 210,000 compounds or so, about 220 (0.1%) were called active. The sample holds actives, similar compounds and a random draw of the others, so the mix is not that of the screen.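 Rule for the calls: active = signal enhancement of 30% or more; inactive = the rest.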

E3 ubiquitin-protein ligase Mdm2 (Homo sapiens), sequence (Q00987 whole entry, looked up, the tested form may be a part): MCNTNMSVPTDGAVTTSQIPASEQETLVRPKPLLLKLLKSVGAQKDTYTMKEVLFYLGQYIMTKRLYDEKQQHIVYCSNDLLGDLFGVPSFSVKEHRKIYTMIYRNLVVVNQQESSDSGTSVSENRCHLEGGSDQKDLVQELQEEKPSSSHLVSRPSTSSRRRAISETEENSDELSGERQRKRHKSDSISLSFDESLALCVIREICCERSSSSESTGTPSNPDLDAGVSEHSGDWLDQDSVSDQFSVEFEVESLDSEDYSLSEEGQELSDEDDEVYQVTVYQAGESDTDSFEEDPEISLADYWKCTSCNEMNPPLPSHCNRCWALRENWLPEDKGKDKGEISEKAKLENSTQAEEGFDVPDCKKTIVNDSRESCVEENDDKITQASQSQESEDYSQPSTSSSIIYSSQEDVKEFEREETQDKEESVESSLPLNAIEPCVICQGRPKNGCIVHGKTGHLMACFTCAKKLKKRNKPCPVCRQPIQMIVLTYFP

The test addresses E3 ubiquitin-protein ligase Mdm2 (Homo sapiens) (UniProt Q00987). As to the kind of experiment: increase of MDM2 autoubiquitination reporter luminescence – cell-based, 1536-well, MDM2 E3 ligase inhibitor project, primary screen (AID 1230).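 Note: luminescence tracks abundance of the self-degrading MDM2-luciferase fusion protein; higher signal means inhibition of MDM2 E3 ligase activity.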 The conditions noted are these: cell-based MDM2 ubiquitination luciferase reporter, 2 h; at 5 µM; active compounds read high; 0 = plate control, 100 = twice control, blank-subtracted. Put shortly:
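Test system: stable mammalian line carrying autodegrading MDM2–luciferase fusion reporter; quantity: 2000 cells in each well; times: 4 h cell settling then 2 h compound exposure, 37 °C; detection: luminescence with SteadyLite reagent, 15 min at room temperature; evaluation: percent signal gain over controls, blank-subtracted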
Regarding `Cn1c(C(=O)NCCCN2CCCCC2)cc2sccc21`, the signal enhancement is -19.5% (inactive). In the case of `Cc1ccc(S(=O)(=O)NC(=O)N2CCCN(Cc3ccc(F)cc3)CC2)cc1`, the signal enhancement was -8.58% (inactive).

For the compound `O=C(Nc1nnc(-c2ccc(Cl)cc2)o1)c1ccccc1Br`, the signal enhancement is 108% (active). Consider `COc1ccc(NC(=S)Nc2ccccc2Cl)cn1`, for which the signal enhancement is -15.3% (inactive). With `CCOc1ccc(C2NC(=S)NC3=C2CCc2ccccc23)cc1` (configuration not stated) the figure was -16.9% (inactive). In the case of `Cc1ccc(/C=N/NC(=S)Nc2cccc(S(=O)(=O)N(C)C)c2)o1` it was -13.3% (inactive); in that of `CCS(=O)(=O)Nc1cc(C(=O)OC)ccc1C(=O)OC`, -8.23% (inactive); in that of `Cn1cccc1/C=N/NC(=O)CNc1cccc2ccccc12`, -9.96% (inactive). With `CCOC(=O)C1CCN(C(=O)Nc2ccc(C)c(Cl)c2)CC1` the figure was -11.1% (inactive). For the compound `COc1ccccc1NC(=O)c1cc(Cl)nc2ccccc12`, the signal enhancement is -12.4% (inactive). With `CCOC(=O)c1oc2c(CN3CCN(CCO)CC3)c(O)c(CC)cc2c(=O)c1-c1nc2ccccc2s1` the figure was -10.7% (inactive). Turning to `S=C(NNC(=S)NC1CC2CCC1C2)NC1CC2C=CC1C2` (configuration not stated), the signal enhancement is -3.28% (inactive). Consider `Nc1ccc(-c2nnc(-c3ccc(-c4ccccc4)cc3)o2)cc1`, for which the signal enhancement is -17.1% (inactive). Regarding `N#CC1=C(N)Oc2c(ccc3cccnc23)C1c1ccncc1` (configuration not stated), the signal enhancement is -12.4% (inactive). In the case of `COc1ccc(NC2=CC(=S)NC(C)(C)C2)cc1` it was -2.53% (inactive); in that of `CCOC(=O)c1c(NC(=S)NC)sc2c1CCCC2`, -8.08% (inactive); in that of `Cc1nc(SCc2ccc(F)cc2)c([N+](=O)[O-])[nH]1`, 30.6% (active). Regarding `COCc1cc(=O)oc2cc(NS(=O)(=O)c3ccc(C)cc3)ccc12`, the signal enhancement is -14.3% (inactive). With `Cc1onc(NC(=O)c2ccc([N+](=O)[O-])o2)c1Br` the figure was -5.7% (inactive). For the compound `CN(C)c1cc(-c2ccc(F)cc2)oc(=O)c1Cl`, the signal enhancement was -15.5% (inactive).

As to `Cc1onc(-c2c(Cl)cccc2Cl)c1C(=O)NNC(=O)c1c(-c2c(Cl)cccc2Cl)noc1C`, the signal enhancement was -1.5% (inactive). For the compound `CC1(C)CCSC(/C=C/c2ccccc2)=N1`, the signal enhancement was 3.53% (inactive).

In the case of `CNC(=O)c1csc(Cc2c(Cl)sc3ccc(Cl)cc23)n1`, the signal enhancement is -3.68% (inactive). In the case of `CC1CN(c2nc(Nc3ccccc3)nc(N)c2[N+](=O)[O-])CC(C)O1` (configuration not stated) it was -20.6% (inactive); in that of `O=C(NCCC1=CCCCC1)c1ccc(Cl)c([N+](=O)[O-])c1`, 59.6% (active). In the case of `CCNc1nc(NCC)nc(N/N=C/c2ccc(O)c(OC)c2)n1`, the signal enhancement is -10% (inactive). On to `Clc1cccc(CN2COc3c(cc(Cl)c4cccnc34)C2)c1`, for which the signal enhancement was 46.8% (active). With `Cc1cccc(N(C)C(=O)c2cc3c(=O)[nH]c4ccc(C)cc4c3s2)c1` the figure was 2.91% (inactive); with `Cc1noc(C)c1COC(=O)COc1ccc(-c2ccccc2)cc1`, -6.72% (inactive); with `CN(c1ccc(OCC(=O)NC2=NCCS2)cc1)S(=O)(=O)c1ccc(F)cc1`, -0.06% (inactive). With `CN(c1ccc(C(=O)NCCC2=CCCCC2)cc1)S(C)(=O)=O` the figure was -36.2% (inactive); with `O=C1C2C3C=CC(C3)C2C(=O)N1c1ccc(S(=O)(=O)Nc2nccs2)cc1` (configuration not stated), -8.32% (inactive); with `COCCn1c(=NC(=O)c2ccccc2[N+](=O)[O-])sc2cc(S(C)(=O)=O)ccc21`, -5.21% (inactive). In the case of `COc1ccc(OCC(O)CNCCNc2nccc(C(F)(F)F)n2)cc1` (configuration not stated) it was -12.4% (inactive); in that of `Cc1nc2c(ncn2-c2ccccc2)c(=O)n1NC(=O)CN1CCCC1`, -14.3% (inactive). Take `Cc1cccc(C)c1Nc1c(-c2ccccc2O)nc2ncccn12`: the signal enhancement was -18.4% (inactive). Take `COc1ccccc1OCC(=O)O/N=C(\N)c1ccccn1`: the signal enhancement was -10.7% (inactive). With `O=S(=O)(c1ccc(NC(=S)NN=C(C2CC2)C2CC2)cc1)N1CCOCC1` the figure was -6.04% (inactive); with `COCCNc1nc(-c2ccccc2)nc2c1oc1ccccc12`, -11.4% (inactive). Regarding `Cn1c(CSCC(=O)Nc2ccccc2)nnc1SCc1ccccc1`, the signal enhancement is -7.31% (inactive). With `O=S(=O)(c1ccccc1)N1CN(Cc2ccc(F)cc2)c2nc3ccccc3nc21` the figure was -0.23% (inactive); with `O=C(NCCCN1CCN(c2ccccc2F)CC1)C1CCC(=O)N1C1CCCCC1` (configuration not stated), -15.4% (inactive). With `CC(C)CCNC(=O)C1CCC(CNc2c(N3CCC(C)CC3)c(=O)c2=O)CC1` (configuration not stated) the figure was -5.11% (inactive); with `OCC1(Cc2ccccc2C(F)(F)F)CCN(Cc2ccncc2)CC1`, -8.35% (inactive). Turning to `CCOC(=O)Cn1c(N)c(C(=O)OC)sc1=S`, the signal enhancement was -0.11% (inactive). In the case of `NC(=O)CC(NC(=O)Cc1cccc2ccccc12)c1ccc(NCc2cc(F)ccc2F)c([N+](=O)[O-])c1` (configuration not stated) it was 5.13% (inactive); in that of `CCOc1c(Nc2cccc(Cl)c2)c(=O)c1=O`, -2.35% (inactive); in that of `O=C(Nc1cccc(Cl)c1)Nc1nnc(-c2ccccc2)o1`, -7.54% (inactive).

Regarding `COc1cccc(C(=O)Oc2cc(C)[nH]c(=O)c2[N+](=O)[O-])c1`, the signal enhancement was -90.1% (inactive). In the case of `O=C(Nc1ccc(F)cc1)c1cc2c(s1)CCCC2` it was -16.8% (inactive); in that of `CNC(=O)C(NC(=O)c1ccccc1)=C(C)C`, -12.3% (inactive); in that of `Cc1cc(=O)oc2cc(OCCC[n+]3ccccc3)ccc12`, -9.35% (inactive).

With `CCNC(=O)CCc1nc(-c2ccc(C)cc2)no1`, the signal enhancement is 8.03% (inactive). With `CC1=NOC(=O)/C1=C\c1ccccc1`, the signal enhancement is -4.01% (inactive). Take `Cc1ccc2c(c1)nnc1nnc(SCC(=O)O)n12`: the signal enhancement was 0.72% (inactive). With `CC(=O)N1N=C(c2ccncc2)OC1(Cc1ccccc1)Cc1ccccc1` the figure was -11.4% (inactive); with `Nc1ccccc1SC(C[N+](=O)[O-])c1ccccc1` (configuration not stated), -3.83% (inactive). With `O=C(CCl)Nc1cccc(CP(=O)(c2ccccc2)c2ccccc2)c1` the figure was -14.8% (inactive); with `O=c1oc(-c2ccccc2NS(=O)(=O)c2ccc(Cl)cc2)nc2ccccc12`, -16.5% (inactive); with `COc1ccc(NC(=O)/C(Cl)=C(/Cl)S(=O)Cc2ccc(C)cc2)cn1` (configuration not stated), 72.4% (active). In the case of `Clc1ccc(C[n+]2cc(-c3ccccc3)n3c2CCC3)cc1` it was -18.4% (inactive). With `CCCCCCCCCCCCN1C(=O)CSC1c1cccnc1` (configuration not stated), the signal enhancement is -5.41% (inactive).

For the origin of these results see PubChem BioAssay AID1230 (PCMD, 2008).
